The text below walks through data of article PMC5651997 (Chemosphere, 2017).

The subject of series [1] is D. magna. Kind of series: 48 h acute toxicity test, single chemicals. Format: in vivo, Daphnia magna. Conditions: for LC50: read-out: LC50 (μM)(95% CI).
For series [2], the system named is detoxification and sphingolipid homeostasis genes. Kind of series: qPCR confirmation of differential gene expression. Type of series: in vivo, Daphnia magna. Conditions: 20 or 40 μM atrazine, 96 h, at least one of the concentrations. The procedure, abridged: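 RNA stabilised and stored at −80°C; 2 μg reverse-transcribed with MMLV. SYBR Green qPCR; efficiency from a 1:1–1:1024 dilution series of pooled untreated and treated samples; triplicate 1:15-diluted samples quantified.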

The subject of series [3] is detoxification genes. Description: RNA sequencing, differential gene expression after atrazine exposure. Conditions: 40 μM atrazine, 96 h. Type of series: in vivo, Daphnia magna.
Series [4] has as its system Daphnia HR96. Conditions: ref Karimullina et al., 2012; cited from earlier work.
Series [5] deals with D. magna. Type of series: in vivo, Daphnia magna. Conditions: neonates, 48 h, 40 μM atrazine.
A short description of series [6]: 48 h acute toxicity test, single chemicals. Type of series: in vivo, Daphnia magna. Conditions: Daphnia magna, in vivo, LC50 (μM)(95% CI).
Setting [7] is: neonates (<24 h old), 48 h, chemical individually, (95% CI).
Where [8] appears, read: neonates (<24 h old), 48 h, chemical individually.

Each structure is given as a SMILES string.

Regarding `CC(C)(c1ccc(O)cc1)c1ccc(O)cc1` [BPA, bisphenol A], the Hillslope in series [1] (setting [7]) is on record as −6.891 (−10.34 to −3.438).
As for `CCNc1nc(Cl)nc(NC(C)C)n1` [atrazine], the “expression of two GSTs, cyp370a9, ADH-A and two sphingomyelinases by qPCR” value in series [2] was “significantly up-regulated”. Moreover, in series [3] (glutathione metabolism pathway), the “logFC, GST 1” value turned out to be 1.33 and the “logFC, aminopeptidase” value was 1.13. Moreover, in series [3] (of 26,646 genes identified), the “number of significantly down-regulated genes” value is 441 and the “number of significantly up-regulated genes” value stood at 675. Also, the “potency for activating Daphnia HR96” value in series [4] is recorded as “greatest potency”.
With `CCOP(=S)(OCC)Oc1nc(Cl)c(Cl)cc1Cl` [chlorpyrifos], the Hillslope in series [1] (setting [7]) was −2.498 (−3.795 to −1.496).
`O=S1OCC2C(CO1)C1(Cl)C(Cl)=C(Cl)C2(Cl)C1(Cl)Cl` (centres unmarked) [endosulfan]: in series [5], the “drop of LC50 in atrazine-containing binary mixture vs chemical alone” value is given as 60%. Moreover, the Hillslope in series [1] (setting [7]) is −8.310 (−10.52 to −6.098).
On to `CCCCCCCCCc1ccc(O)cc1` [p-nonylphenol], for which, in series [5], the “drop of LC50 in atrazine-containing binary mixture vs chemical alone” value was determined as 25%. The Hillslope in series [1] (Daphnia magna, in vivo) is reported as −5.895 (−8.000 to −3.790). This compound gave an LC50 in series [6] of 1.94 µM.
Regarding `CCOP(=S)(OCC)Oc1ccc([N+](=O)[O-])cc1` [parathion], in series [1] (setting [7]), the Hillslope is −4.831 (−8.368 to −1.294). Moreover, the LC50 in series [1] (setting [8]) is 0.0122 µM.
Consider `Oc1cc(Cl)ccc1Oc1ccc(Cl)cc1Cl` [triclosan], for which, in series [1] (setting [7]), the Hillslope is on record as −4.365 (−6.091 to −3.083). For the same compound, the LC50 in series [1] (setting [8]) was 1.08 µM.
